Measured values from different studies.
Observed: cell growth or viability

| Structure (SMILES) | cell line | test | setting | endpoint | result |
| --- | --- | --- | --- | --- | --- |
| Nc1ccc(/C=C/C(=O)N2CCc3c(oc4c(-c5ccc(F)cc5)cc(-c5ccc(C(=O)N6CCC(F)(F)CC6)nn5)cc34)C2)cn1 | Pan02 | CCK-8 | 72 h | IC50 | 250 nM |
| CCNCCCn1c2c(c3cc(OC)c(OC)cc3c1=O)C(=O)c1cc3c(nc1-2)OCO3 | SK-N-MC | MTS | 72 h | IC50 | 137 nM |
| C#Cc1nc(C2=C(C)C(OC(=O)C(C)(C)C)/C(=N\OC(=O)C(C)(C)C)C2)cs1 (centres unmarked) | HT-1080 |  |  | CC50 | 73 nM |
| C[C@H]1[C@H](OC(=O)CCC(=O)O)O[C@@H]2O[C@@]3(C)CC[C@H]4[C@H](C)CC[C@@H]1[C@@]24OO3 | SH-SY5Y | resazurin |  | IC50 | 4600 nM |
| CC(C)(C)c1cnc(CSc2cnc(NC(=O)C3CCN(CCCCCCCCSc4cccc5c4CN(C4CCC(=O)NC4=O)C5=O)CC3)s2)o1 (centres unmarked) | HuT78 | trypan blue | 0.25 µM, 48 h | viability | 22.4% |
| OC(c1cc(C(F)(F)F)nc2c(C(F)(F)F)cccc12)C1CCCCN1 (centres unmarked) | SH-SY5Y | resazurin |  | IC50 | 8000 nM |
| Nc1ccc(/C=C/C(=O)N2CCc3c(oc4c(-c5ccc(F)cc5)cc(-c5ccc(C(=O)N6C[C@@H]7[C@H](C6)C7(F)F)nn5)cc34)C2)cn1 | Pan02 | CCK-8 | 72 h | IC50 | 300 nM |
| C=CC(=O)NC1CCN(c2ncc3ncnc(Nc4ccc(Oc5ccc6c(c5)ncn6C)c(C)c4)c3n2)CC1 | KNS-62 |  |  | EC50 | 11 nM |
| CCN(CC)Cc1cc(Nc2ccnc3cc(Cl)ccc23)ccc1O | SH-SY5Y | resazurin |  | IC50 | 17000 nM |
| O=C(C=Cc1ccccc1)Nc1cc(-c2ccnc(N3CCC(O)CC3)c2)ccn1 | HCC1937 | MTT | 72 h | IC50 | 528 nM |
| CC(C)(C)c1cnc(CSc2cnc(NC(=O)C3CCN(CCCCCSc4cccc5c4CN(C4CCC(=O)NC4=O)C5=O)CC3)s2)o1 (centres unmarked) | HuT78 | trypan blue | 0.25 µM, 48 h | viability | 9.46% |
| COc1cc(NC(C)CCCN)c2ncccc2c1 (centres unmarked) | SH-SY5Y | resazurin |  | IC50 | > 50000 nM |
| COc1cc2c3c(n(CCCNC(C)C)c(=O)c2cc1OC)-c1nc2c(cc1C3=O)OCO2 | SK-N-MC | MTS | 72 h | IC50 | 150 nM |
| CC(C)c1ccccc1[C@@H]1CCCN1C1CC2(CCN(c3ccc(C(=O)NS(=O)(=O)c4ccc(NC[C@H]5CC[C@](C)(O)CC5)c([N+](=O)[O-])c4)c(Oc4cnc5[nH]ccc5c4)c3)CC2)C1 | MM.1R | ATP luminescence | 48 h | IC50 | 7430 nM |
